Test [1] can be described thus: Inhibition of colony formation in rat 9LSF cells after 24 hrs by crystal violet staining. The format is functional. The note with it: read-out: LD50 (the source's name). In short, it runs like this: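 9LSF rat gliosarcoma cells exposed for 24 hours at 1 nM, 3 nM, 10 nM, 30 nM, 100 nM, 1 μM or 10 μM. Then trypsinized, counted, seeded in triplicate and incubated at 37°C until colonies exceeded 50 cells. Flasks with fewer than 50,000 cells got 50,000 lethally irradiated A549 feeder cells first. Colonies fixed, crystal violet-stained and counted. LD50 from four-parameter logistic fit, mean ± SEM of 3 independent experiments.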

Test [2] in a line: Cell cycle arrest in rat 9LSF cells assessed as accumulation at G2/M phase at 50 nM after 24 hrs by propidium iodide based flow cytometry. Type of test: functional. In short, it runs like this:
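9LSF rat gliosarcoma cells were exposed to 50 nM compound for 24 h alongside untreated controls. Cells were then trypsinized, counted, rinsed in PBS and fixed in ice-cold 70% EtOH/PBS at 10⁶ cells/mL, then held at 4°C. For analysis, 10⁶ cells were pelleted, rinsed three times in PBS and resuspended in 1 mL PBS with 1 µL PI (12.5 mg/mL stock in DMSO). The G2/M fraction was read by flow cytometry.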

Molecules are shown by their SMILES. The source made the active and inactive calls. The calls are words filed in the database; no cut-off is given here.

As for `COc1ccc(-c2n[nH]nc2-c2cc(OC)c(OC)c(OC)c2)cc1O`, the CC50 in test [1] came to 7.5 nM. Besides, in test [2], the result was Active.

The values are drawn from ChEMBL document CHEMBL3739417, “Synthesis and biological evaluation of novel 4,5-disubstituted 2H-1,2,3-triazoles as cis-constrained analogues of combretastatin A-4” (2015).
